What was measured:
Type in all cases: functional, cell-based
[1] = system: MGC-803; test: Antitumor activity against human MGC-803 cells assessed as inhibition of cell proliferation incubated for 72 hrs by MTT assay; conditions: MGC-803, 72 h
[2] = system: Bel-7402; test: Antitumor activity against human Bel-7402 cells assessed as inhibition of cell proliferation incubated for 72 hrs by MTT assay; conditions: Bel-7402, 72 h
Method in brief: (§1)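 Cells were exposed to a range of compound concentrations for 72 h at 37 °C. Proliferation was read by MTT assay, and IC50 values are reported.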

[3] = system: Hep 3B2; test: Antitumor activity against human Hep3B cells assessed as inhibition of cell proliferation incubated for 72 hrs by MTT assay; method in brief: as §1
[4] = system: HCT-116; test: Antitumor activity against human HCT-116 cells assessed as inhibition of cell proliferation incubated for 72 hrs by MTT assay; conditions: HCT-116, 72 h; method in brief: as §1

| SMILES | IC50 [1] [µM] | other results |
| --- | --- | --- |
| CC(Oc1cc(-c2cnc3cc(-c4cnn(C)c4)ccn23)sc1C(N)=O)c1cccc(F)c1 (stereo not given) | 16.4 |  |
| CC(Oc1cc(-c2cnc3cc(-c4cnn(CCN5CCOCC5)c4)ccn23)sc1C(N)=O)c1ccccc1C(F)(F)F (stereo not given) | 0.044 | IC50 [2]: 4.33 µM; IC50 [3]: 1.25 µM; IC50 [4]: 0.36 µM |
| COC(=O)c1sc(-c2cnc3cc(-c4cnn(CC5CN(C(=O)OC(C)(C)C)C5)c4)ccn23)cc1OC(C)c1ccccc1C(F)(F)F (stereo not given) | 19.3 |  |
| COC(=O)c1sc(-c2cnc3cc(-c4cnn(CCN(C)C)c4)ccn23)cc1OC(C)c1ccccc1C(F)(F)F (stereo not given) | 0.32 |  |
| CC(Oc1cc(-c2cnc3cc(-c4cnn(CCN5CCCC5)c4)ccn23)sc1C(N)=O)c1ccccc1C(F)(F)F (stereo not given) | 8.4 |  |
| CC(Oc1cc(-c2cnc3cc(-c4cnn(CCN(C)C)c4)ccn23)sc1C(N)=O)c1ccccc1F (stereo not given) | 2.91 |  |
| CC(Oc1cc(-c2cnc3cc(-c4cnn(CCCN5CCN(C)CC5)c4)ccn23)sc1C(N)=O)c1ccccc1C(F)(F)F (stereo not given) | 0.054 | IC50 [2]: 5.99 µM; IC50 [3]: 1.18 µM; IC50 [4]: 0.46 µM |
| CC(Oc1cc(-c2cnc3cc(-c4cnn(C5CCN(C(=O)OC(C)(C)C)C5)c4)ccn23)sc1C(N)=O)c1ccccc1C(F)(F)F (stereo not given) | 0.55 |  |
| COC(=O)c1sc(-c2cnc3cc(-c4cnn(CCCN5CCN(C)CC5)c4)ccn23)cc1OC(C)c1ccccc1C(F)(F)F (stereo not given) | 3.76 |  |
| COC(=O)c1sc(-c2cnc3cc(-c4cnn(C)c4)ccn23)cc1OC(C)c1ccccc1F (stereo not given) | 11.1 |  |
| COC(=O)c1sc(-c2cnc3cc(-c4cnn(CCN(C)C)c4)ccn23)cc1OC(C)c1ccccc1F (stereo not given) | 2.47 |  |
| CC(Oc1cc(-c2cnc3cc(-c4cnn(CCN5CCCCC5)c4)ccn23)sc1C(N)=O)c1ccccc1C(F)(F)F (stereo not given) | 8.68 |  |
| COC(=O)c1sc(-c2cnc3cc(-c4cnn(CCN(C)C)c4)ccn23)cc1OC(C)c1cccc(C(F)(F)F)c1 (stereo not given) | 4.71 |  |
| COC(=O)c1sc(-c2cnc3cc(-c4cnn(CCN(C)C)c4)ccn23)cc1OC(C)c1cccc(F)c1 (stereo not given) | 1.57 |  |
| CC(Oc1cc(-c2cnc3cc(-c4cnn(C)c4)ccn23)sc1C(N)=O)c1ccccc1F (stereo not given) | 3.52 |  |
| CN(C)CCn1cc(-c2ccn3c(-c4ccc(C(N)=O)c(OCc5cccc(F)c5)c4)cnc3c2)cn1 | 0.65 | IC50 [2]: 6.37 µM; IC50 [3]: 1.07 µM; IC50 [4]: 0.7 µM |
| COC(=O)c1sc(-c2cnc3cc(-c4cnn(C)c4)ccn23)cc1OC(C)c1ccccc1 (stereo not given) | 9.18 |  |

| SMILES | IC50 [1] [µM] | other results |
| --- | --- | --- |
| COC(=O)c1sc(-c2cnc3cc(-c4cnn(CCN5CCOCC5)c4)ccn23)cc1OC(C)c1ccccc1C(F)(F)F (stereo not given) | 5.9 |  |
| COC(=O)c1sc(-c2cnc3cc(-c4cnn(CCN5CCCCC5)c4)ccn23)cc1OC(C)c1ccccc1C(F)(F)F (stereo not given) | 7.36 |  |
| COC(=O)c1sc(-c2cnc3cc(-c4cnn(CCN5CCCC5)c4)ccn23)cc1OC(C)c1ccccc1C(F)(F)F (stereo not given) | 2.05 |  |
| COC(=O)c1sc(-c2cnc3cc(-c4cnn(C5CCN(C(=O)OC(C)(C)C)CC5)c4)ccn23)cc1OC(C)c1ccccc1C(F)(F)F (stereo not given) | 20.4 |  |
| CC(Oc1cc(-c2cnc3cc(-c4cnn(CCN(C)C)c4)ccn23)sc1C(N)=O)c1ccccc1 (stereo not given) | 1.95 |  |
| CC(Oc1cc(-c2cnc3cc(-c4cnn(CCN(C)C)c4)ccn23)sc1C(N)=O)c1cccc(C(F)(F)F)c1 (stereo not given) | 6.81 |  |
| COC(=O)c1sc(-c2cnc3cc(-c4cnn(C)c4)ccn23)cc1OC(C)c1cccc(F)c1 (stereo not given) | > 30 |  |
| COC(=O)c1sc(-c2cnc3cc(-c4cnn(C)c4)ccn23)cc1OC(C)c1cccc(C(F)(F)F)c1 (stereo not given) | 17.3 |  |
| CC(Oc1cc(-c2cnc3cc(-c4cnn(C)c4)ccn23)sc1C(N)=O)c1cccc(C(F)(F)F)c1 (stereo not given) | 3.48 |  |
| COC(=O)c1sc(-c2cnc3cc(-c4cnn(CCN(C)C)c4)ccn23)cc1OC(C)c1ccccc1 (stereo not given) | 1.29 |  |
| COC(=O)c1sc(-c2cnc3cc(-c4cnn(C5CCN(C(=O)OC(C)(C)C)C5)c4)ccn23)cc1OC(C)c1ccccc1C(F)(F)F (stereo not given) | 20.3 |  |
| CC(Oc1cc(-c2cnc3cc(-c4cnn(CCN(C)C)c4)ccn23)sc1C(N)=O)c1cccc(F)c1 (stereo not given) | 6.02 |  |
| CC(Oc1cc(-c2cnc3cc(-c4cnn(C)c4)ccn23)sc1C(N)=O)c1ccccc1 (stereo not given) | 2.98 |  |
| COC(=O)c1sc(-c2cnc3cc(-c4cnn(C)c4)ccn23)cc1OC(C)c1ccccc1C(F)(F)F (stereo not given) | 3.92 |  |
| CC(Oc1cc(-c2cnc3cc(-c4cnn(C5CCN(C(=O)OC(C)(C)C)CC5)c4)ccn23)sc1C(N)=O)c1ccccc1C(F)(F)F (stereo not given) | 1.81 |  |
| CC(Oc1cc(-c2cnc3cc(-c4cnn(CC5CN(C(=O)OC(C)(C)C)C5)c4)ccn23)sc1C(N)=O)c1ccccc1C(F)(F)F (stereo not given) | 0.038 | IC50 [2]: 10.4 µM; IC50 [3]: 1.25 µM; IC50 [4]: 0.48 µM |

— ChEMBL document CHEMBL5244264, “Design, synthesis, and structure activity relationship (SAR) studies of novel imidazo[1,2-a] pyridine derivatives as Nek2 inhibitors” (Bioorg Med Chem, 2020)
